pIC50, pKd: −log10 of the molar value. Calls of active or inactive are those of the source. No cut-off for these calls is given here.

The test system of test [1] is Calf thymus DNA. Description: Binding affinity to calf thymus DNA in BPE buffer assessed as change in melting temperature at drug/DNA base pair ratio 1. In kind it is nucleic-acid assay. The following applies: Bos taurus. Put shortly: (§1)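 Melting curves are read at 260 nm in BPE buffer, pH 7.1 (6 mM Na2HPO4, 2 mM NaH2PO4, 1 mM EDTA), in Peltier-heated 10 mm quartz cuvettes. Temperature rises from 20 to 100 °C at 1 °C/min and is monitored with a platinum probe. Tm is taken as the midpoint of the hyperchromic transition.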

The subject of test [2] is Nucleic Acid. Description: Binding affinity to poly(dA-dT)2 in BPE buffer assessed as change in melting temperature at drug/DNA base pair ratio 1. The format is nucleic-acid assay. Put shortly: as §1
The test system of test [3] is Calf thymus DNA. The test can be described thus: Binding affinity to calf thymus DNA in BPE buffer at drug/DNA base pair ratio up to 10 by UV spectroscopic analysis. The following applies: Bos taurus. The format is nucleic-acid assay. Put shortly:
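Absorption spectra are recorded in BPE buffer, pH 7.1, at a constant drug concentration of 20 μM. Aliquots of concentrated calf thymus DNA are added to cover a range of DNA-phosphate/drug ratios.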

In test [4] the test system is Calf thymus DNA. The test can be described thus: Binding affinity to calf thymus DNA at drug/DNA base pair ratio up to 4 by circular dichroism analysis. The format is nucleic-acid assay. The following applies: Bos taurus. The essentials: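 CD spectra are recorded in 1 mM sodium cacodylate buffer, pH 7.0, in 10 mm quartz cuvettes, averaging four scans. A 50 μM drug solution is diluted stepwise with 5 mM DNA. Alternatively, the drug–DNA complex at high P/D is diluted with pure ligand solution to reach the desired drug/DNA ratio.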
In general terms: Circular dichroism is widely used to follow secondary structure.

The test system of test [5] is Calf thymus DNA. Description: Binding affinity to calf thymus DNA by fluorescence titration assay. The format is nucleic-acid assay, Bos taurus. Put shortly: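 Intrinsic drug fluorescence is measured at room temperature with excitation at 360 nm and emission scanned over 380–520 nm. Drug is held at 10 μM with DNA at 0.01–1 mM, each sample prepared separately. The apparent KD is obtained by nonlinear least-squares fitting to KD = [ligand][DNA]/[ligand-DNA].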

For test [6], the system named is Nucleic Acid. Description: Binding affinity to DNA assessed as inhibition of cleavage of DNA substrate up to 100 uM by Dnase1 footprinting assay. In kind it is nucleic-acid assay. The essentials:
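DNase I is then added to a final concentration of about 0.01 unit/mL. Digestion runs 3 min and is stopped by freeze-drying. Protected sites are localized on the gel.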

In test [7] the test system is Nucleic Acid. The test can be described thus: Binding affinity to DNA assessed as inhibition of cleavage of DNA substrate by densitometric analysis. In kind it is nucleic-acid assay.
Test [8] addresses T1, DNA topoisomerase 1 (Homo sapiens) (UniProt P11387).
T1 sequence (whole entry): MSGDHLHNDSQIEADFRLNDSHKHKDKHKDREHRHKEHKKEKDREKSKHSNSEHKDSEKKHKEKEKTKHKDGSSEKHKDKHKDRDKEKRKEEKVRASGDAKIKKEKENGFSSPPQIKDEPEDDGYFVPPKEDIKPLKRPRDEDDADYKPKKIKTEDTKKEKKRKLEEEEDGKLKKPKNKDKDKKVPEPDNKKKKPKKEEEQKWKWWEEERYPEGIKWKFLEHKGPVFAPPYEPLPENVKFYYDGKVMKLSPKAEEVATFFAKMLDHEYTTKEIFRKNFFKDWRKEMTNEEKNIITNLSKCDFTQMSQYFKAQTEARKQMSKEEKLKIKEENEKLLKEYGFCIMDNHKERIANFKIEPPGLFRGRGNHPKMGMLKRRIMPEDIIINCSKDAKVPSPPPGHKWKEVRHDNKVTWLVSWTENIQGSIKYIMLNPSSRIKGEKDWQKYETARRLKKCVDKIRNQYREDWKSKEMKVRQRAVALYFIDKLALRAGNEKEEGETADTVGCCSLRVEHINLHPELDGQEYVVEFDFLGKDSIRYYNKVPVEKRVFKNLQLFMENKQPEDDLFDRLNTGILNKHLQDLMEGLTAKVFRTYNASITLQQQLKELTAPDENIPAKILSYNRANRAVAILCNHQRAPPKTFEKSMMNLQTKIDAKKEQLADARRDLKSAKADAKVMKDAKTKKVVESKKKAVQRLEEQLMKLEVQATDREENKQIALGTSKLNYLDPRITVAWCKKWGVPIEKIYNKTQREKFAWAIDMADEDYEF
Description: Inhibition of human recombinant topoisomerase 1-mediated supercoiled pUC19 DNA relaxation up to 100 uM […] by agarose gel electrophoresis analysis. The following applies: in the assay text read “45 mins” for “2 hrs”. The essentials:
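Supercoiled pUC19 (130 ng) is incubated with 4 units of recombinant human topoisomerase I for 45 min at 37 °C. The relaxation buffer is 50 mM Tris pH 7.8, 50 mM KCl, 10 mM MgCl2, 1 mM DTT and 1 mM EDTA, with graded drug. Reactions are stopped with 0.25% SDS and 250 μg/mL proteinase K. Samples are run on 1% agarose for 2 h at 120 V and stained with ethidium bromide.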

Test [9] concerns PC-3. The test can be described thus: Antiproliferative activity against human PC3 cells after 72 hrs by MTS assay. The format is functional, cell-based. The following applies: PC-3, 72 h. A general note: Tetrazolium assays rely on reduction of a dye to a coloured formazan, in cell work by metabolically active cells.
Test [10] relates to HT-29. Description: Antiproliferative activity against human HT-29 cells after 72 hrs by MTS assay. In kind it is functional, cell-based. The following applies: HT-29, 72 h.
Test [11] has as its system MCF7. Description: Antiproliferative activity against human MCF7 cells after 72 hrs by MTS assay. The following applies: MCF7, 72 h. In kind it is functional, cell-based.

On to `COc1cc2ncnc(N(C)c3ccc(C)c(Br)c3)c2cc1OC`, for which the ΔTm (as a rule, the shift of the melting midpoint relative to a reference) in test [1] was 8.4 °C; in [2], 15 °C. In addition, the result in [3], in [4], in [6] and in [7] was Active. Further, the pKd (in general, the negative decadic logarithm of the Kd, by convention in mol/L) in test [5] was 3.49. The inhibition entry in [8] was “inactive”. The pIC50 (in general, the negative decadic logarithm of the IC50, by convention in mol/L) was 5.02 in test [9], 5.20 in test [10] and 5.00 in [11].

Regarding `CCN(CC)CCN(c1ccc(C)c(Br)c1)c1ncnc2cc(OC)c(OC)cc12`, the results for the ΔTm in [1] and in [2] were 14 °C and 24.1 °C, respectively. In addition, the result in test [3], in test [4], in test [6] and in [7] was Active. Further, the pKd in [5] is 4.40. For the same compound, the inhibition entry in test [8] is “inactive”. The pIC50 was below 5.00 in test [9], 5.25 in test [10] and 5.17 in test [11].

For the origin of these results see ChEMBL document CHEMBL1275400, “Design, synthesis, and DNA-binding of N-alkyl(anilino)quinazoline derivatives” (J Med Chem, 2010).
